# Key:
# healthy young subjects = assay: Safety and tolerability; assay type: in vivo, human
# Method in brief: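 Adverse events were recorded by system organ class and preferred term in 12 healthy young subjects. Each received single fasted 25-mg doses in the morning and evening, open-label crossover, washout ≥11 days. Baselines were the last measurements before the morning dose and before the evening dose.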
# [1] = Pharmacokinetics after single and multiple doses, part 1; assay type: in vivo, human; details: for AUCτ,ss,norm / Cmax,ss,norm / AUC0–24,norm / Cmax,norm / AUC(0-t) / AUC / Cmax: gMean (%CV); for AUC(0-t) / AUC / Cmax / Tmax: human, plasma, oral; for AUC: AUCτ,ss; for Tmax: median and range (minimum, maximum)
# Method in brief: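 Randomised 3:1 double-blind placebo-controlled groups (9 active, 3 placebo) of healthy young or elderly subjects took 5- or 25-mg tablets. Dosing was a single dose on day 1, QD or BID for 10 days from day 4, and a single dose on day 14. Fasted on days 1 and 14. Blood was sampled through day 23 and urine after first and last doses (QD only). Plasma/urine LC-MS/MS used a seven-point calibration. Geometric mean (%CV) values were reported.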
# [2] = elderly, 25 mg QD, multiple dose
# [3] = elderly, 50 mg QD, multiple dose
smiles,measurement,setting,value
C[C@@H](Oc1ccc(S(C)(=O)=O)cc1C(=O)N1C[C@@H]2C[C@]2(c2cc(C(F)(F)F)on2)C1)C(F)(F)F [BI 425809],"changes in laboratory parameters, vital signs, 12-lead ECG, examinations, suicidality, oxygen saturation, VAS","healthy young subjects; part 2, single 25 mg doses",No clinically relevant changes
same,serious AEs,"healthy young subjects; part 2, single 25 mg doses",No serious AEs were reported
same,Dizziness,"healthy young subjects; young, part 2, 25 mg QD",0 (–) n (%)
same,Eye disorders,"healthy young subjects; young, part 2, 25 mg QD",0 (–) n (%)
same,Gastrointestinal disorders,"healthy young subjects; young, part 2, 25 mg QD",0 (–) n (%)
same,General disorders and administration site conditions,"healthy young subjects; young, part 2, 25 mg QD",0 n (%)
same,Headache,"healthy young subjects; young, part 2, 25 mg QD",1 (8.3) n (%)
same,Infections and infestations,"healthy young subjects; young, part 2, 25 mg QD",1 (8.3) n (%)
same,Insomnia,"healthy young subjects; young, part 2, 25 mg QD",0 (–) n (%)
same,Musculoskeletal and connective tissue disorders,"healthy young subjects; young, part 2, 25 mg QD",0 (–) n (%)
same,Nasopharyngitis,"healthy young subjects; young, part 2, 25 mg QD",1 (8.3) n (%)
same,Nervous system disorder,"healthy young subjects; young, part 2, 25 mg QD",1 (8.3) n (%)
same,Ocular discomfort,"healthy young subjects; young, part 2, 25 mg QD",0 (–) n (%)
same,Psychiatric disorders,"healthy young subjects; young, part 2, 25 mg QD",0 (–) n (%)
same,Subjects with AEs leading to study discontinuation,"healthy young subjects; young, part 2, 25 mg QD",0 (–) n (%)
same,Subjects with investigator-defined drug-related AEs,"healthy young subjects; young, part 2, 25 mg QD",0 (–) n (%)
same,Total with AEs,"healthy young subjects; young, part 2, 25 mg QD",2 (16.7) n (%)
same,Vision blurred,"healthy young subjects; young, part 2, 25 mg QD",0 (–) n (%)
same,"dose proportionality of exposure parameters (Cmax, AUC0–24, Cmax,ss and AUCτ,ss)","[1]; 10 and 25 mg, tablet",dose proportionality was observed
same,linearity index,[1]; QD groups,~1
same,time to steady state after the start of multiple dosing,[1]; all treatment groups,2 to 6 days
same,dose proportionality of exposure,"[1]; doses of ≥ 50 mg, tablet",clearly less than dose proportional
same,"AUCτ,ss,norm",[1]; [2],439 (11.6) nmol·h/L/mg
same,"Cmax,ss,norm",[1]; [2],24.7 (10.9) nmol/L/mg
same,"AUC0–24,norm","[1]; elderly, 25 mg QD, single dose",139 (18.5) nmol·h/L/mg
same,"Cmax,norm","[1]; elderly, 25 mg QD, single dose",9.4 (18.7) nmol/L/mg
same,"AUCτ,ss,norm",[1]; [3],278 (30.8) nmol·h/L/mg
same,"Cmax,ss,norm",[1]; [3],16.0 (25.0) nmol/L/mg
same,"AUC0–24,norm","[1]; elderly, 50 mg QD, single dose",112 (17.9) nmol·h/L/mg
same,"Cmax,norm","[1]; elderly, 50 mg QD, single dose",7.43 (25.9) nmol/L/mg
same,AUC(0-t),"[1]; 10 mg, AUC0–24, young, 10 mg QD, single dose",1.41 µM·h
same,AUC,"[1]; 10 mg, young, 10 mg QD, multiple dose",3.87 µM·h
same,Cmax,"[1]; 10 mg, Cmax, young, 10 mg QD, single dose",109 nM
same,Tmax,"[1]; 10 mg, tmax,ss, young, 10 mg QD, multiple dose",4.5 h
same,AUC(0-t),"[1]; 25 mg, AUC0–24, elderly, 25 mg QD, single dose",3.46 µM·h
same,AUC(0-t),"[1]; 25 mg, AUC0–24, young, 25 mg QD, single dose",3.72 µM·h
same,AUC,"[1]; 25 mg, elderly, 25 mg QD, multiple dose",11 µM·h
same,AUC,"[1]; 25 mg, young, 25 mg QD, multiple dose",10.6 µM·h
same,Cmax,"[1]; 25 mg, Cmax, elderly, 25 mg QD, single dose",235 nM
same,Cmax,"[1]; 25 mg, Cmax, young, 25 mg QD, single dose",278 nM
same,Cmax,"[1]; 25 mg, Cmax,ss, elderly, 25 mg QD, multiple dose",618 nM
same,Cmax,"[1]; 25 mg, Cmax,ss, young, 25 mg QD, multiple dose",582 nM
same,Tmax,"[1]; 25 mg, tmax, elderly, 25 mg QD, single dose",3.5 h
same,Tmax,"[1]; 25 mg, tmax, young, 25 mg QD, single dose",4.5 h
same,Tmax,"[1]; 25 mg, tmax,ss, elderly, 25 mg QD, multiple dose",3 h
same,Tmax,"[1]; 25 mg, tmax,ss, young, 25 mg QD, multiple dose",3.75 h
same,AUC(0-t),"[1]; 50 mg, AUC0–24, elderly, 50 mg QD, single dose",5.62 µM·h
same,AUC(0-t),"[1]; 50 mg, AUC0–24, young, 50 mg QD, single dose",6.02 µM·h
same,AUC,"[1]; 50 mg, elderly, 50 mg QD, multiple dose",13.9 µM·h
same,AUC,"[1]; 50 mg, young, 50 mg QD, multiple dose",14.2 µM·h
same,Cmax,"[1]; 50 mg, Cmax, elderly, 50 mg QD, single dose",371 nM
same,Cmax,"[1]; 50 mg, Cmax, young, 50 mg QD, single dose",397 nM
same,Cmax,"[1]; 50 mg, Cmax,ss, elderly, 50 mg QD, multiple dose",802 nM
same,Cmax,"[1]; 50 mg, Cmax,ss, young, 50 mg QD, multiple dose",800 nM
same,Tmax,"[1]; 50 mg, tmax, elderly, 50 mg QD, single dose",4.5 h
same,Tmax,"[1]; 50 mg, tmax, young, 50 mg QD, single dose",4.5 h
same,Tmax,"[1]; 50 mg, tmax,ss, elderly, 50 mg QD, multiple dose",4.5 h
same,Tmax,"[1]; 50 mg, tmax,ss, young, 50 mg QD, multiple dose",3.5 h

# Source: article PMC6061410 (Clinical Drug Investigation, 2018)
